Measured values: article PMC12679602 (RSC Advances, 2025)
“And” between values parts separate entries of the source, which are not always exact repeats. Equal entries are not always repeated.

Legend:
S. flexneri ATCC 9199 = experiment: Disc diffusion, S. flexneri; type: cell-based, Shigella flexneri; settings: for Inhibition zone ± SD, S. flexneri: 1 mg per disc, 6 mm disc, 37 °C, 18–24 h
How it was run: (§1)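 Test compounds were dissolved in DMSO, and 1 mg was loaded onto sterile 6 mm paper discs. Nutrient agar plates were inoculated with bacterial suspension adjusted to 0.5 McFarland. Each plate held four zones: DMSO negative control, ciprofloxacin positive control (5 µg per disc), the free bile acid and its salts. Plates were incubated at 37 °C for 18–24 h. Inhibition zones were read in mm, in triplicate.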

[1] = tested on: B. cereus, S. aureus, S. epidermidis, E. faecalis, and E. coli; experiment: Disc diffusion, range over strains as summarised in text; type: cell-based; settings: for inhibition zones, range over strains: B. cereus, S. aureus, S. epidermidis, E. faecalis, E. coli, 1 mg per disc
How it was run: as §1

[2] = tested on: Enterococcus faecalis TISTR927; experiment: Disc diffusion, E. faecalis; type: cell-based; settings: for Inhibition zone ± SD, E. faecalis: 1 mg per disc, 6 mm disc, 37 °C, 18–24 h
How it was run: as §1

Bacillus cereus TISTR035 = experiment: Disc diffusion, B. cereus; type: cell-based; settings: for Inhibition zone ± SD, B. cereus: 1 mg per disc, 6 mm disc, 37 °C, 18–24 h
How it was run: as §1

S. typhi = experiment: Disc diffusion, S. typhi; type: cell-based, Salmonella enterica serovar Typhimurium TISTR1470; settings: for Inhibition zone ± SD, S. typhi: 1 mg per disc, 6 mm disc, 37 °C, 18–24 h
How it was run: as §1

[3] = tested on: Staphylococcus epidermidis TISTR2172; experiment: Disc diffusion, S. epidermidis; type: cell-based; settings: for Inhibition zone ± SD, S. epidermidis: 1 mg per disc, 6 mm disc, 37 °C, 18–24 h
How it was run: as §1

[4] = tested on: Escherichia coli TISTR117; experiment: Disc diffusion, E. coli; type: cell-based; settings: for Inhibition zone ± SD, E. coli: 1 mg per disc, 6 mm disc, 37 °C, 18–24 h
How it was run: as §1

[5] = tested on: Staphylococcus aureus TISTR746; experiment: Disc diffusion, S. aureus; type: cell-based; settings: for Inhibition zone ± SD, S. aureus: 1 mg per disc, 6 mm disc, 37 °C, 18–24 h
How it was run: as §1

[6] = tested on: Candida albicans TISTR5554; experiment: Disc diffusion, C. albicans; type: cell-based; settings: for Inhibition zone ± SD, C. albicans: 1 mg per disc, 6 mm disc, 37 °C, 18–24 h
How it was run: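 Disc diffusion against the yeast. Test compound was in DMSO at 1 mg per 6 mm sterile paper disc, on nutrient agar inoculated with suspension standardized to 0.5 McFarland. Each plate carried a DMSO negative control, amphotericin B positive control (10 µg per disc), the free bile acid and its salts. Incubation was 37 °C for 18–24 h. Zone of inhibition was measured in mm, in triplicate.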

[7] = tested on: Pseudomonas aeruginosa TISTR357; experiment: Disc diffusion, P. aeruginosa; type: cell-based; settings: for Inhibition zone ± SD, P. aeruginosa: 1 mg per disc, 6 mm disc, 37 °C, 18–24 h
How it was run: as §1

in vitro = settings: human
[8] = Enterococcus faecalis, TISTR927, read-out: Inhibition zone ± SD, E. faecalis
[9] = Bacillus cereus, TISTR035, read-out: Inhibition zone ± SD, B. cereus
[10] = Staphylococcus epidermidis, TISTR2172, read-out: Inhibition zone ± SD, S. epidermidis
[11] = Escherichia coli, TISTR117, read-out: Inhibition zone ± SD, E. coli
[12] = Staphylococcus aureus, TISTR746, read-out: Inhibition zone ± SD, S. aureus

SMILES	Inhibition zone ± SD, S. flexneri (S. flexneri ATCC 9199)	Inhibition zone ± SD, E. faecalis [2]	Inhibition zone ± SD, B. cereus (Bacillus cereus TISTR035)	Inhibition zone ± SD, S. typhi (S. typhi)	Inhibition zone ± SD, S. epidermidis [3]	Inhibition zone ± SD, E. coli [4]	Inhibition zone ± SD, S. aureus [5]	Inhibition zone ± SD, C. albicans [6]	Inhibition zone ± SD, P. aeruginosa [7]	further results
C[C@H](CCC(=O)[O-])[C@H]1CC[C@H]2[C@@H]3CC[C@@H]4C[C@H](O)CC[C@]4(C)[C@H]3C[C@H](O)[C@]12C.C[N+](C)(C)CCO [[DCA][Z] (8)]	Inactive	15.0 mm and 15.0 ± 1.3 mm	18.1 ± 1.7 mm	Inactive	19.1 mm and 19.1 ± 0.2 mm	13.0 ± 1.9 mm	15.4 ± 2.0 mm	Inactive	Inactive	inhibition zones, range over strains [1]: 13.0–19.1 mm; improvement in antibacterial activity compared to its bile acid DCA (5) ([1]; S. epidermidis and E. faecalis inhibition zones): 41.4–41.5%
C[C@H](CCC(=O)O)[C@H]1CC[C@H]2[C@@H]3[C@@H](O)C[C@@H]4C[C@H](O)CC[C@]4(C)[C@H]3CC[C@]12C [UDCA (9), ursodeoxycholic acid]	Inactive		8.7 ± 0.3 mm	Inactive	9.6 ± 0.4 mm	7.4 ± 0.4 mm	7.8 ± 0.8 mm	Inactive	Inactive	
O=C(O)c1cn(C2CC2)c2cc(N3CCNCC3)c(F)cc2c1=O [ciprofloxacin, reference compound]										zone of inhibition at 5 µg/disc (S. flexneri ATCC 9199; Shigella flexneri, ATCC9199, read-out: Inhibition zone ± SD, S. flexneri): 42.1 ± 0.7 mm; zone of inhibition at 5 µg/disc [2, 8]: 24.1 ± 1 mm; zone of inhibition at 5 µg/disc (Bacillus cereus TISTR035; [9]): 33.2 ± 1.6 mm; zone of inhibition at 5 µg/disc (S. typhi; Salmonella enterica, TYPHI, read-out: Inhibition zone ± SD, S. typhi): 39.3 ± 2.6 mm; zone of inhibition at 5 µg/disc [3, 10]: 36.4 ± 0.4 mm; zone of inhibition at 5 µg/disc [4, 11]: 38.5 ± 2.1 mm; zone of inhibition at 5 µg/disc [5, 12]: 31 ± 1.5 mm; zone of inhibition at 5 µg/disc ([7]; Pseudomonas aeruginosa, TISTR357, read-out: Inhibition zone ± SD, P. aeruginosa): 31.2 ± 1.1 mm
C[C@H](CCC(=O)[O-])[C@H]1CC[C@H]2[C@@H]3[C@H](O)C[C@@H]4C[C@H](O)CC[C@]4(C)[C@H]3CC[C@]12C.C[N+](C)(C)CCO [[CDCA][Z] (16)]	Inactive	12.2 mm and 12.2 ± 2.6 mm	16.4 mm and 16.4 ± 0.7 mm	Inactive	17.1 mm and 17.1 ± 0.5 mm	10.4 mm and 10.4 ± 1.2 mm	13.8 mm and 13.8 ± 1.3 mm	Inactive	Inactive	
C[C@@H]1[C@H](O)[C@@H](C)/C=C/C=C/C=C/C=C/C=C/C=C/C=C/[C@H](O[C@@H]2O[C@H](C)[C@@H](O)[C@H](N)[C@@H]2O)C[C@@H]2O[C@](O)(C[C@@H](O)C[C@@H](O)[C@H](O)CC[C@@H](O)C[C@@H](O)CC(=O)O[C@H]1C)C[C@H](O)[C@H]2C(=O)O [amphotericin B, reference compound]										zone of inhibition at 10 µg/disc ([6]; Candida albicans, TISTR5554, read-out: Inhibition zone ± SD, C. albicans): 21.8 ± 1.3 mm
CCO [Ethanol, ethanol, reference compound]										CC50 (A549-hACE2 cells): >70% v/v
C[C@H](CCC(=O)O)[C@H]1CC[C@H]2[C@@H]3CC[C@@H]4C[C@H](O)CC[C@]4(C)[C@H]3CC[C@]12C [LCA (1), lithocholic acid]	Inactive			Inactive				Inactive	Inactive	CC50 (in vitro): > 50 µg/mL; cytotoxicity (A549-hACE2 cells): did not show cytotoxicity
C[C@H](CCC(=O)O)[C@H]1CC[C@H]2[C@@H]3CC[C@@H]4C[C@H](O)CC[C@]4(C)[C@H]3C[C@H](O)[C@]12C [DCA (5), deoxycholic acid]	Inactive	10.6 ± 0.4 mm	14.4 ± 1.5 mm	Inactive	13.5 ± 0.7 mm	10.9 ± 1.6 mm	11.7 ± 1.6 mm	Inactive	Inactive	inhibition zones, range over strains [1]: 10.6–14.4 mm; zone of inhibition at 1000 µg/disc [2, 8]: 10.6 mm; zone of inhibition at 1000 µg/disc [3, 10]: 13.5 mm
C[C@H](CCC(=O)[O-])[C@H]1CC[C@H]2[C@@H]3CC[C@@H]4C[C@H](O)CC[C@]4(C)[C@H]3CC[C@]12C.C[N+](C)(C)CCO [[LCA][Z] (4)]	Inactive		7.8 mm and 7.8 ± 1.2 mm	Inactive				Inactive	Inactive	CC50 (A549-hACE2 cells): >50 µg/mL; cytotoxicity (A549-hACE2 cells): did not exhibit cytotoxicity
C[C@H](CCC(=O)O)[C@H]1CC[C@H]2[C@@H]3[C@H](O)C[C@@H]4C[C@H](O)CC[C@]4(C)[C@H]3CC[C@]12C [CDCA (13), chenodeoxycholic acid]	Inactive	8.4 ± 1.1 mm	13.5 ± 0.4 mm	Inactive	11.8 ± 0.4 mm	7.6 ± 0.6 mm	9.4 ± 0.8 mm	Inactive	Inactive	zone of inhibition at 1000 µg/disc [2, 8]: 8.4 mm; zone of inhibition at 1000 µg/disc (Bacillus cereus TISTR035; [9]): 13.5 mm; zone of inhibition at 1000 µg/disc [3, 10]: 11.8 mm; zone of inhibition at 1000 µg/disc [4, 11]: 7.6 mm; zone of inhibition at 1000 µg/disc [5, 12]: 9.4 mm
CC(CCC(=O)[O-])C1CCC2C3C(O)CC4CC(O)CCC4(C)C3CCC12C.C[N+](C)(C)CCO (stereo not shown) [[UDCA][Z] (12)]	Inactive		12.5 ± 0.5 mm	Inactive	13.0 ± 0.5 mm	10.1 ± 1.1 mm	10.3 ± 1.7 mm	Inactive	Inactive	
